The test system of data set [1] is Mycobacterium tuberculosis. The data set can be described thus: Antimycobacterial activity against Mycobacterium tuberculosis MC2 6030 after 2 to 3 weeks by agar plate method. The class given is functional. The essentials: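 Strain mc²6030 is a pantothenate auxotroph lacking RD1, grown at 37 °C in Sauton's medium plus 20 μg/ml pantothenic acid. Serial 10-fold dilutions of actively growing culture were plated on 7H10/OADC agar with 20 μg/ml pantothenic acid and increasing compound concentrations, from 10 mg/ml DMSO stocks. Plates were held 2–3 weeks at 37 °C. MIC was the concentration inhibiting 99% of growth; isoniazid served as control.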

A further data set has as its system HepG2. The data set can be described thus: Cytotoxicity against human HepG2 cells assessed as reduction in cell viability after 72 hrs by MTT assay. The class given is cell-based. The settings on record: hepg2, 72 h. An outline of the steps:
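HepG2 cells grown in Eagle's MEM with 10% FBS at 37 °C and 5% CO2. Cells were scraped, resuspended at ~1 × 10^6 cells/mL, plated and left 24 h, then exposed to compound at 400 to 0.2 µg/mL for 72 h. Viability read by MTT assay. IC50 (50% loss of viability) taken from a dose–response curve versus log10 concentration.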

Data set [2] concerns Mycobacterium tuberculosis. Kind of data set: Antimycobacterial activity against Mycobacterium tuberculosis H37Rv ATCC 27294 after 7 days by microplate alamar blue assay. The class given is functional. The settings on record: H37Rv ATCC 27294, 168 h. The essentials:
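MABA run in 7H12 medium in 96-well plates for 7 days at 37 °C. Alamar Blue and Tween 80 were then added for a further 24 h. Fluorescence was read at 530/590 nm. MIC was the lowest concentration giving a 90% fluorescence (or luminescence) reduction versus controls. Luciferase reporter strains or intracellular ATP were used for compounds with background fluorescence. Isoniazid and rifampin were run as controls.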

For data set [3], the system named is Mycolicibacterium smegmatis. The data set can be described thus: Inhibition of epoxy-mycolic acid biosynthesis in Mycobacterium smegmatis MC2 155 assessed as reduction in [1-14C]acetate incorporation at 5 times antibacterial MIC preincubated for 90 mins followed by [1-14C]acetate addition measured after 1 hr by liquid scintillation counting based TLC method. The class given is functional. Conditions: str. MC2 155.

Data set [4] deals with Mycolicibacterium smegmatis. The data set can be described thus: Inhibition of fattyacid biosynthesis in Mycobacterium smegmatis MC2 155 assessed as reduction in [1-14C]acetate incorporation at 5 times antibacterial MIC preincubated for 90 mins followed by [1-14C]acetate addition measured after 1 hr by liquid scintillation counting based TLC method. The class given is functional. The settings on record: str. MC2 155.

The test system of data set [5] is Mycolicibacterium smegmatis. Kind of data set: Inhibition of alpha'-mycolic acid biosynthesis in Mycobacterium smegmatis MC2 155 assessed as reduction in [1-14C]acetate incorporation at 5 times antibacterial MIC preincubated for 90 mins followed by [1-14C]acetate addition measured after 1 hr by liquid scintillation counting based TLC method. The class given is functional. The settings on record: str. MC2 155.

Data set [6] deals with Mycolicibacterium smegmatis. Kind of data set: Inhibition of alpha-mycolic acid biosynthesis in Mycobacterium smegmatis MC2 155 assessed as reduction in [1-14C]acetate incorporation at 5 times antibacterial MIC preincubated for 90 mins followed by [1-14C]acetate addition measured after 1 hr by liquid scintillation counting based TLC method. The class given is functional. The settings on record: str. MC2 155.

Data set [7] deals with Mycolicibacterium smegmatis. Kind of data set: Antimycobacterial activity against Mycobacterium smegmatis MC2 155 after 48 hrs by serial dilution method. The class given is functional. The settings on record: str. MC2 155, 48 h. The essentials: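 M. smegmatis grown in Middlebrook 7H9 with 10% albumin–dextrose complex and 0.03% Tween80 at 37 °C. Twofold serial dilutions of compound were combined with mid-log culture diluted to OD570 0.01, giving a final range of […] in 7H9 broth. Incubated in ambient air at 37 °C for 48 h. MIC taken as the lowest concentration preventing visible growth.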

The next data set deals with Peritoneal macrophage. The data set can be described thus: Cytotoxicity against Balb/c mouse peritoneal macrophages assessed as reduction in cell viability after 48 hrs by MTT assay. In kind it is cell-based. An outline of the steps: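 Murine peritoneal macrophages, 1 × 10^6 cells/well, exposed to compound at 0.1 to 250 µg/ml in RPMI-1640 with 10% FBS for 48h. MTT (5 mg/ml) added for 3 h at 37°C, formazan dissolved in 0.04M HCl in isopropanol for 15 min at room temperature, absorbance read at 570 nm. IC50 (50% loss of viability) taken from a dose–response curve of percentage activity versus log10 concentration.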

Data set [8] deals with Mycolicibacterium smegmatis. Kind of data set: Antimycobacterial activity against Mycobacterium smegmatis MC2 155 infected in Balb/c mouse peritoneal macrophages assessed as downregulation of IL-10 mRNA expression at 5 ug/ml after 6 hrs RT-PCR method. In kind it is functional. Conditions: str. MC2 155. The essentials: (§1)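 BALB/c peritoneal macrophages were cultured 48 h in RPMI-1640 with 10% FBS. Cells at 2 × 10⁶/ml were infected with mid-log, PBS-washed mc²155 at a macrophage:bacteria ratio of 1:10 for 6 h, then washed three times. Compound was added at 5 µg/mL for another 6 h. Total RNA was taken up in Trizol, 1 µg was used for cDNA, and PCR ran 40 cycles (94 °C 45 s, 60 °C 1 min, 72 °C 1 min).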

Data set [9] has as its system Mycolicibacterium smegmatis. Kind of data set: Antimycobacterial activity against Mycobacterium smegmatis MC2 155 infected in Balb/c mouse peritoneal macrophages assessed as upregulation of IL-12 mRNA expression at 5 ug/ml after 6 hrs RT-PCR method. The class given is functional. Conditions: str. MC2 155. The essentials:
as §1

Data set [10] has as its system Mycolicibacterium smegmatis. Kind of data set: Antimycobacterial activity against Mycobacterium smegmatis MC2 155 infected in Balb/c mouse peritoneal macrophages assessed as increase in iNOS2 mRNA expression at 5 ug/ml after 6 hrs RT-PCR method. In kind it is functional. Conditions: str. MC2 155. An outline of the steps: as §1
Data set [11] concerns Mycolicibacterium smegmatis. The data set can be described thus: Antimycobacterial activity against Mycobacterium smegmatis MC2 155 infected in Balb/c mouse peritoneal macrophages assessed as upregulation of IFN-gamma mRNA expression at 5 ug/ml after 6 hrs RT-PCR method. Conditions: str. MC2 155. In kind it is functional. The essentials:
as §1

Data set [12] relates to Mycobacterium tuberculosis. The data set can be described thus: Antimycobacterial activity against Mycobacterium tuberculosis H37Rv ATCC 27294 at 50 ug/ml after 7 days by microplate alamar blue assay relative to control. In kind it is functional. The settings on record: H37Rv ATCC 27294, 168 h.

≈ marks a conversion by molar mass, not a printed value. Calls of active or inactive are those of the source. The calls are words filed in the database; no cut-off is given here. A value given as a limit tells only on which side of the number the result lay.

With `CCCCOc1ccc(NC(=O)Nc2ccccc2C)cc1`, the MIC99 in data set [1] turned out to be 100 µg/mL (≈ 335 µM). The Activity came out at 130.5 µg/mL in the data set with HepG2 and 125.7 µg/mL with Peritoneal macrophage. Also, in [2], the MIC90 was 7 µg/mL (≈ 23.5 µM). In addition, in [3], the inhibition result was “Active”. In addition, the inhibition entry in data set [4], in data set [5] and in data set [6] was “inactive” in each case. This compound showed an MIC in [7] of 100 µg/mL (≈ 335 µM).

Consider `CC(C)=CCOc1cccc(NC(=O)Nc2cccc(C(F)(F)F)c2)c1`, for which the Activity in the data set on HepG2 amounted to 135.6 µg/mL; with Peritoneal macrophage it was 116.7 µg/mL. This compound had an MIC90 in data set [2] of 40.2 µg/mL (≈ 110 µM). Besides, the inhibition result in [3] is “Active”. In data set [4], the inhibition result was “inactive”. This compound gave an MIC in [7] of 3.12 µg/mL (≈ 8.56 µM).

Consider `CC(C)=CCOc1cccc(NC(=O)Nc2cccc(C#N)c2)c1`, for which the outcome in data set [8], in [9], in [10] and in data set [11] was Active. Besides, the Activity with HepG2 was determined as 172.6 µg/mL; in the data set with Peritoneal macrophage, 159.4 µg/mL. In data set [2], the MIC90 was found to be 9.2 µg/mL (≈ 28.6 µM). In addition, the inhibition result in [3] was “Active”. Moreover, the inhibition entry in data set [4], in [5] and in data set [6] was “inactive” each time. The compound also returned an MIC in [7] of 25 µg/mL (≈ 77.8 µM).

With `CC(C)=CCOc1cccc(NC(=O)Nc2cccc(F)c2)c1`, the values for the Activity in the data set with HepG2 and with Peritoneal macrophage were 94 µg/mL and 83.7 µg/mL, respectively. In data set [2], the MIC90 is over 50 µg/mL. Besides, in [3], the inhibition entry was “Active”. The inhibition entry in data set [4] was “inactive”. In addition, in data set [12], the inhibition at 50 µg/mL was 89%. In data set [7], this compound yielded an MIC of 25 µg/mL (≈ 79.5 µM).

Regarding `CC(C)=CCOc1cccc(NC(=O)Nc2ccccc2C)c1`, the result in [8], in data set [9], in [10] and in data set [11] was Active. The compound further had an MIC99 in data set [1] of 1 µg/mL (≈ 3.22 µM). Besides, the Activity worked out at 163.4 µg/mL with HepG2 and 140.5 µg/mL with Peritoneal macrophage. For the same compound, the MIC90 in data set [2] stood at 5.2 µg/mL (≈ 16.8 µM). The inhibition entry in data set [3] is “Active”. The inhibition entry in data set [4], in data set [5] and in data set [6] was “inactive” in each case. The compound also came in with an MIC in data set [7] of 12.5 µg/mL (≈ 40.3 µM).

For the compound `CC(C)=CCOc1cccc(NC(=O)Nc2cccc(C(=O)O)c2)c1`, the Activity was 132.6 µg/mL with HepG2 and 120.4 µg/mL with Peritoneal macrophage. This compound also displayed an MIC90 in data set [2] of 16.5 µg/mL (≈ 48.5 µM). In addition, the inhibition result in data set [3] is “Active”. In addition, the inhibition result in data set [4], in [5] and in data set [6] was “inactive” each time. In data set [7], this compound registered an MIC of 12.5 µg/mL (≈ 36.7 µM).

In the case of `CC(C)=CCOc1cccc(NC(=O)Nc2cccc([N+](=O)[O-])c2)c1`, the outcome in [8] and in [10] was Active. Moreover, the outcome in data set [9] and in data set [11] was inactive. This compound also had an MIC99 in data set [1] of 2 µg/mL (≈ 5.86 µM). Further, the Activity in the data set on HepG2 stood at 113.7 µg/mL; in the data set with Peritoneal macrophage, 94.1 µg/mL. This compound registered an MIC90 in data set [2] of 6 µg/mL (≈ 17.6 µM). Moreover, in data set [3], the inhibition entry was “Active”. Further, the inhibition result in data set [4], in [5] and in data set [6] was “inactive” throughout. The lowest concentration to inhibit growth in data set [7] (MIC) was 3.21 µg/mL (≈ 9.4 µM).

`C=CCOc1cccc(NC(=O)Nc2ccccc2)c1` gave an MIC99 in data set [1] of 20 µg/mL (≈ 74.5 µM). In addition, the figures for the Activity in the data set with HepG2 and in the data set with Peritoneal macrophage were 150.6 µg/mL and 142.5 µg/mL, respectively. The MIC90 in data set [2] was over 50 µg/mL. In [12], this compound displayed an inhibition at 50 µg/mL of 73%. In data set [7], the minimal inhibitory concentration (MIC) worked out at 100 µg/mL (≈ 373 µM).

In data set [1], `CC(C)=CCOc1ccc(NC(=O)Nc2ccccc2)cc1` registered an MIC99 of 30 µg/mL (≈ 101 µM). In addition, the results for the Activity with HepG2 and in the data set on Peritoneal macrophage were 124.7 µg/mL and 109.5 µg/mL, respectively. The compound further registered an MIC90 in data set [2] of 43.1 µg/mL (≈ 145 µM). Also, the inhibition entry in data set [3], in [4], in data set [5] and in data set [6] was “inactive” each time. In [7], this compound gave a minimal inhibitory concentration (MIC) of 25 µg/mL (≈ 84.4 µM).

Compound `CCCCOc1ccc(NC(=O)Nc2cccc(C#N)c2)cc1` gave an MIC99 in data set [1] of over 100 µg/mL. Besides, the Activity was determined as 206.7 µg/mL in the data set with HepG2 and 180.9 µg/mL with Peritoneal macrophage. In data set [2], this compound registered an MIC90 of over 50 µg/mL. In data set [12], this compound returned an inhibition at 50 µg/mL of 22%. The same compound showed an MIC in [7] of over 200 µg/mL.

With `C=CCOc1ccc(NC(=O)Nc2cccc(C#N)c2)cc1`, the MIC99 in [1] is over 100 µg/mL. Besides, the Activity with HepG2 was determined as 103.5 µg/mL; in the data set on Peritoneal macrophage it was 96.7 µg/mL. For the same compound, in data set [2], the MIC90 is over 50 µg/mL. In addition, the inhibition at 50 µg/mL in data set [12] came out at 66%. This compound registered an MIC in data set [7] of over 200 µg/mL.
